Experimental data reported in ChEMBL document CHEMBL4371006, “Discovery of N-[4-(Quinolin-4-yloxy)phenyl]benzenesulfonamides as Novel AXL Kinase Inhibitors” (J Med Chem, 2018).
Values belong to the compound of their own block, whether it stands above or below them. Activity calls are given as the source filed them. The calls are words filed in the database; no cut-off is given here.

Experiments:
[1] = biological target: Epithelial discoidin domain-containing receptor 1 (Homo sapiens) (UniProt Q08345); assay: Binding affinity to DDR1 (unknown origin) at 10 uM
[2] = biological target: Epithelial discoidin domain-containing receptor 1 (Homo sapiens) (UniProt Q08345); assay: Inhibition of DDR1 (unknown origin) using biotinylated peptide as substrate at 10 uM by TR-FRET assay
[3] = biological target: Receptor-type tyrosine-protein kinase FLT3 (Homo sapiens) (UniProt P36888); assay: Inhibition of FLT3 (unknown origin) using fluorescence labeled peptide as substrate at 10 uM by IMAP assay
Method in brief: (§1)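 IMAP fluorescence-polarization kinase assay at 10 µmol/L compound, run in triplicate by a contract lab. A fluorescently labeled substrate peptide is phosphorylated, then nanoparticles carrying trivalent metal bind the phosphopeptide and slow its rotation. Read-out is fluorescence polarization, expressed as percent inhibition.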

[4] = biological target: Receptor-type tyrosine-protein kinase FLT3 (Homo sapiens) (UniProt P36888); assay: Inhibition of FLT3 (unknown origin) using biotinylated peptide as substrate at 10 uM by TR-FRET assay
[5] = biological target: Insulin receptor (Homo sapiens) (UniProt P06213); assay: Inhibition of INSR (unknown origin) using fluorescence labeled peptide as substrate at 10 uM by IMAP assay; method in brief: as §1
[6] = biological target: Tyrosine-protein kinase JAK3 (Homo sapiens) (UniProt P52333); assay: Inhibition of JAK3 (unknown origin) using fluorescence labeled peptide as substrate at 10 uM by IMAP assay
Method in brief: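 Kinase selectivity profiling, run by a contract lab, with the test compound at 10 µmol/L in triplicate. In the IMAP format, the kinase phosphorylates a fluorescently labelled substrate peptide in solution. A binding solution of trivalent metal-based nanoparticles is then added to capture the phosphopeptide, and the drop in rotational speed is read as fluorescence polarization. Results are given as percent inhibition of each kinase.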

[7] = biological target: Receptor tyrosine-protein kinase erbB-2 (Homo sapiens) (UniProt P04626); assay: Inhibition of ERBB2 (unknown origin) using biotinylated peptide as substrate at 10 uM by TR-FRET assay
Method in brief: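 HTRF (TR-FRET) kinase assay at 10 µmol/L compound, in triplicate. A biotinylated kinase-specific peptide is phosphorylated. Detection uses a europium cryptate-labeled anti-phospho-residue antibody as donor and XL665-streptavidin as acceptor. Result is percent inhibition.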

[8] = biological target: Receptor tyrosine-protein kinase erbB-2 (Homo sapiens) (UniProt P04626); assay: Binding affinity to ERBB2 (unknown origin) at 10 uM
Method in brief: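 HTRF kinase assay for HER2 at 10 µM compound, triplicate: biotinylated peptide phosphorylated, detected by europium cryptate anti-phospho antibody and streptavidin-XL665 TR-FRET; percent inhibition.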

[9] = biological target: Tyrosine-protein kinase SYK (Homo sapiens) (UniProt P43405); assay: Inhibition of SYK (unknown origin) using fluorescence labeled peptide as substrate at 10 uM by IMAP assay
[10] = biological target: Proto-oncogene tyrosine-protein kinase receptor Ret (Homo sapiens) (UniProt P07949); assay: Inhibition of RET (unknown origin) using fluorescently-labeled peptide as substrate at 10 uM by IMAP fluorescence polarization assay
[11] = biological target: Insulin receptor (Homo sapiens) (UniProt P06213); assay: Inhibition of INSR (unknown origin) using fluorescently-labeled peptide as substrate at 10 uM by IMAP fluorescence polarization assay
[12] = biological target: T1, Hepatocyte growth factor receptor (Homo sapiens, UniProt P08581); assay: Binding affinity to MET in SILAC-labeled human MDA-MB-231 cells lysate by mass spectrometry based kinAffinity assay; format: subcellular
Method in brief: (§2)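 Chemical proteomics: MDA-MB-231 lysate bound to matrix of immobilized broad kinase inhibitors at several densities (BC50), then competed with increasing free compound (CC50); proteins quantified by mass spectrometry, Kd via Cheng-Prusoff. Two competition formats run in parallel to check equilibrium.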

[13] = Antitumor activity against AXL expressing mouse MXT cells allografted in mouse assessed as survival time at 5 mg/kg, ip qd administered 21 consecutive days (reference value: 100%); format: functional
Method in brief: (§3)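 MXT mammary tumour cells implanted subcutaneously and staged to about 125 mm3. Dosing then began: once daily ip for 21 consecutive days, at 5 or 15 mg/kg, alongside a vehicle group, with 7 animals per group. Survival in days was recorded for each animal and given as mean ± SD, and as T/C% against the vehicle group (vehicle = 100%).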

[14] = Antitumor activity against AXL expressing mouse MXT cells allografted in mouse assessed as survival time at 15 mg/kg, ip qd administered 21 consecutive days; format: functional; method in brief: as §3
[15] = Toxicity in mouse allografted with AXL expressing mouse MXT cells assessed as morbidity at 15 mg/kg, ip qd administered 21 consecutive days; format: organism-based; settings: in vivo
[16] = Antitumor activity against AXL expressing mouse MXT cells allografted in mouse assessed as reduction in tumor size at 15 mg/kg, ip qd administered 21 consecutive days relative to control; format: functional; design: scale not given: the % may be the effect or the level left
Method in brief: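 MXT mammary tumor cells implanted subcutaneously, grown to about 125 mm3, then dosed ip once daily for 21 consecutive days at 5 or 15 mg/kg vs vehicle, 7 animals/group; tumor size compared with vehicle after 3 weeks, survival also recorded.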

[17] = biological target: T1, Hepatocyte growth factor receptor; assay: Binding affinity to c-MET in SILAC-labeled human MDA-MB-231 cells lysate by mass spectrometry based kinAffinity assay; format: subcellular
Method in brief: (§4)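 MDA-MB-231 lysate applied to KinAffinity matrix of immobilized broadband kinase inhibitors at graded densities to obtain BC50 per target. Competition then run with increasing free compound to give CC50; Kd derived by Cheng-Prusoff. Two competition experiments in parallel to check equilibrium, one with lysate pre-incubated with compound before adding matrix. Quantitation by mass spectrometry.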

[18] = biological target: MAP/microtubule affinity-regulating kinase 4 (Homo sapiens, UniProt Q96L34); assay: Binding affinity to MARK4 in SILAC-labeled human MDA-MB-231 cells lysate by mass spectrometry based kinAffinity assay; format: subcellular; method in brief: as §2
[19] = biological target: Cyclin-dependent kinase 18 (Homo sapiens, UniProt Q07002); assay: Binding affinity to PCTK3 in SILAC-labeled human MDA-MB-231 cells lysate by mass spectrometry based kinAffinity assay; format: subcellular; method in brief: as §4
[20] = Toxicity in SCID/beige mouse xenografted with human MDA-MB-231 cells assessed as body weight gain at 30 mg/kg, ip bid measured 3 times per week starting at day 12; format: organism-based; settings: in vivo
[21] = test system: MDA-MB-231; assay: Antimetastatic activity against human MDA-MB-231 cells xenografted in mouse assessed as reduction in lung metastasis at 30 mg/kg, ip bid measured 3 times per week starting at day 12 by hematoxylin and eosin staining based assay relative to control; format: functional; design: scale not given: the % may be the effect or the level left
Method in brief: (§5)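 Female SCID/Beige mice inoculated with 2 x 10^6 MDA-MB-231 cells in HBSS:Matrigel (1:1) into third mammary fat pad under ketamine/xylazine. Test agent 30 mg/kg ip twice daily (12 h apart) in PEG400/H2O 70:30, or paclitaxel 10 mg/kg iv three times weekly; 10 mice/group. Tumors measured three times weekly from day 12; lungs and lymph nodes excised, formalin-fixed, nodes H&E-scored (mean ± SEM).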

[22] = test system: MDA-MB-231; assay: Antimetastatic activity against human MDA-MB-231 cells xenografted in mouse assessed as reduction in lymph node metastasis at 30 mg/kg, ip bid measured 3 times per week starting at day 12 by hematoxylin and eosin staining based assay relative to control; format: functional; design: scale not given: the % may be the effect or the level left; method in brief: as §5
[23] = Apparent volume of distribution in mouse at 3 mg/kg, iv by LC/MS/MS analysis; settings: in vivo, read-out: Vz

Sequence of Insulin receptor (Homo sapiens) (P06213 28-758 limits assumed): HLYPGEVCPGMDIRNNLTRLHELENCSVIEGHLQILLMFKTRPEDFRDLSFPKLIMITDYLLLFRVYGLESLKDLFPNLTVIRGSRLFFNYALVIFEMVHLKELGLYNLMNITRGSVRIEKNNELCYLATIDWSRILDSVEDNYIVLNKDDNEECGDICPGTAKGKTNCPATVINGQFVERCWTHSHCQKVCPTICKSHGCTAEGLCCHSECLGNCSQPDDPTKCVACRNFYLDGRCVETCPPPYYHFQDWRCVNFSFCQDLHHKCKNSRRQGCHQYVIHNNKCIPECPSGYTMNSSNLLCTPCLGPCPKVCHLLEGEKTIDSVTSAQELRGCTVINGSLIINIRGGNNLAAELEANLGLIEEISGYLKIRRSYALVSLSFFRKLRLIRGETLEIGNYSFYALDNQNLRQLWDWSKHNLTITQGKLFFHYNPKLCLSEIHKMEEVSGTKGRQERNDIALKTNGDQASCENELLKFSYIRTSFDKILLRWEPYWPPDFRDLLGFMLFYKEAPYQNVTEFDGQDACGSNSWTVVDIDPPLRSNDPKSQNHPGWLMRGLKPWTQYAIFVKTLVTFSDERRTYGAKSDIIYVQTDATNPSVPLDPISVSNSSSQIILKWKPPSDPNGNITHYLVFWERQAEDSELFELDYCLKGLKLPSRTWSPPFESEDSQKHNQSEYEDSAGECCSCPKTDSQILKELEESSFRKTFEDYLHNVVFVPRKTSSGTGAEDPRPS
Sequence of Insulin receptor (Homo sapiens) (P06213 763-1382 limits assumed): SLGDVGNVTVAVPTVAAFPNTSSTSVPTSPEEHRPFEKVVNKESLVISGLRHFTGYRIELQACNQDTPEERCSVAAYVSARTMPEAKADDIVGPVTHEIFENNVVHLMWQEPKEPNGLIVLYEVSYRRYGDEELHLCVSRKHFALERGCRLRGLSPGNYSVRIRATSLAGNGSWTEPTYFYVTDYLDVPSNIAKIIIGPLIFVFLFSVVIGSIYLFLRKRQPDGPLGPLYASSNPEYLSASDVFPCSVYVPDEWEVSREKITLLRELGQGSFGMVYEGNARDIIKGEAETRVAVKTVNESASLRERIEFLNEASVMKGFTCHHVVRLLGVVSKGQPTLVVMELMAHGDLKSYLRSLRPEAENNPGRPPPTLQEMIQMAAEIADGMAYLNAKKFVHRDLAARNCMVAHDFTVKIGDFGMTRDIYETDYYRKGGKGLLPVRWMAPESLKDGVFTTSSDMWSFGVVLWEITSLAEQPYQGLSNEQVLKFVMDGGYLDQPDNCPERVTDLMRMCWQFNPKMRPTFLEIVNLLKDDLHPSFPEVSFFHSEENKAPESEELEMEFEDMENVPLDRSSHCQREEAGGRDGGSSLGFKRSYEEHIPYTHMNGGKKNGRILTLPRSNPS
T1 sequence (P08581 whole entry): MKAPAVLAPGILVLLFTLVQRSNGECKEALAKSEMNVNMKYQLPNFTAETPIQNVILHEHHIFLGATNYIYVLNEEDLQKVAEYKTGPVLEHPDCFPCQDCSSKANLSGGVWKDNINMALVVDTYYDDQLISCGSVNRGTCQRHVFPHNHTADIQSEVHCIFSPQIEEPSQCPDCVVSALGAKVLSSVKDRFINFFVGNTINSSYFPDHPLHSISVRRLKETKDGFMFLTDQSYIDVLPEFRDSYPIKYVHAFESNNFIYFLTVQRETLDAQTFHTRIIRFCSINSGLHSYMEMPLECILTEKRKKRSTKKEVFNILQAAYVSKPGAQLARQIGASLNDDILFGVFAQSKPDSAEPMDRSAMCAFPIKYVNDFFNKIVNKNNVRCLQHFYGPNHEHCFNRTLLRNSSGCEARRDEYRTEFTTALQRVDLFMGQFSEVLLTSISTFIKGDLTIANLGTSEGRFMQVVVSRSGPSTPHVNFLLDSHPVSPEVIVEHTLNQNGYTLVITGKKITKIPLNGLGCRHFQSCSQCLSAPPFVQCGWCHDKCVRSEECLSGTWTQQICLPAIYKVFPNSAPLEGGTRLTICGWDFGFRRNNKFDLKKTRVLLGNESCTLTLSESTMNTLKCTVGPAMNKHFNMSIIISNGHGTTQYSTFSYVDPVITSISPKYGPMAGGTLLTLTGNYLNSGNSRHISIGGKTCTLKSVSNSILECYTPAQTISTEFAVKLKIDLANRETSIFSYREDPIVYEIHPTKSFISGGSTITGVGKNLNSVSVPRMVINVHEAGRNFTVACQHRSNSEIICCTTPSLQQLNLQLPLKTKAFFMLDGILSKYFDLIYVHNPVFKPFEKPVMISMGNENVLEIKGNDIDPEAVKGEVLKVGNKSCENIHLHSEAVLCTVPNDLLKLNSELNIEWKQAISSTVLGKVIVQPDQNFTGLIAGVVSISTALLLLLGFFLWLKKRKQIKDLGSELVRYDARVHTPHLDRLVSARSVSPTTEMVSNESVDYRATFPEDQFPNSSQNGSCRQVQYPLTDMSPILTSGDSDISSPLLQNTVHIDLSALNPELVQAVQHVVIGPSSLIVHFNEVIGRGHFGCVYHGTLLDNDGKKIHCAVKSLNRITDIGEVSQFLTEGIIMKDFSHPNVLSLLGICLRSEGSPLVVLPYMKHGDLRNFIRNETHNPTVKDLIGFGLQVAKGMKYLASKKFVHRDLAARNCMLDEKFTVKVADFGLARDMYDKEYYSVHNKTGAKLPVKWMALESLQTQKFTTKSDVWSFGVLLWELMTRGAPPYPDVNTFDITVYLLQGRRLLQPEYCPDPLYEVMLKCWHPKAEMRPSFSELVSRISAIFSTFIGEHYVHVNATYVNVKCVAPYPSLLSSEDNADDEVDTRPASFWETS
Sequence of Receptor tyrosine-protein kinase erbB-2 (Homo sapiens) (P04626 whole entry): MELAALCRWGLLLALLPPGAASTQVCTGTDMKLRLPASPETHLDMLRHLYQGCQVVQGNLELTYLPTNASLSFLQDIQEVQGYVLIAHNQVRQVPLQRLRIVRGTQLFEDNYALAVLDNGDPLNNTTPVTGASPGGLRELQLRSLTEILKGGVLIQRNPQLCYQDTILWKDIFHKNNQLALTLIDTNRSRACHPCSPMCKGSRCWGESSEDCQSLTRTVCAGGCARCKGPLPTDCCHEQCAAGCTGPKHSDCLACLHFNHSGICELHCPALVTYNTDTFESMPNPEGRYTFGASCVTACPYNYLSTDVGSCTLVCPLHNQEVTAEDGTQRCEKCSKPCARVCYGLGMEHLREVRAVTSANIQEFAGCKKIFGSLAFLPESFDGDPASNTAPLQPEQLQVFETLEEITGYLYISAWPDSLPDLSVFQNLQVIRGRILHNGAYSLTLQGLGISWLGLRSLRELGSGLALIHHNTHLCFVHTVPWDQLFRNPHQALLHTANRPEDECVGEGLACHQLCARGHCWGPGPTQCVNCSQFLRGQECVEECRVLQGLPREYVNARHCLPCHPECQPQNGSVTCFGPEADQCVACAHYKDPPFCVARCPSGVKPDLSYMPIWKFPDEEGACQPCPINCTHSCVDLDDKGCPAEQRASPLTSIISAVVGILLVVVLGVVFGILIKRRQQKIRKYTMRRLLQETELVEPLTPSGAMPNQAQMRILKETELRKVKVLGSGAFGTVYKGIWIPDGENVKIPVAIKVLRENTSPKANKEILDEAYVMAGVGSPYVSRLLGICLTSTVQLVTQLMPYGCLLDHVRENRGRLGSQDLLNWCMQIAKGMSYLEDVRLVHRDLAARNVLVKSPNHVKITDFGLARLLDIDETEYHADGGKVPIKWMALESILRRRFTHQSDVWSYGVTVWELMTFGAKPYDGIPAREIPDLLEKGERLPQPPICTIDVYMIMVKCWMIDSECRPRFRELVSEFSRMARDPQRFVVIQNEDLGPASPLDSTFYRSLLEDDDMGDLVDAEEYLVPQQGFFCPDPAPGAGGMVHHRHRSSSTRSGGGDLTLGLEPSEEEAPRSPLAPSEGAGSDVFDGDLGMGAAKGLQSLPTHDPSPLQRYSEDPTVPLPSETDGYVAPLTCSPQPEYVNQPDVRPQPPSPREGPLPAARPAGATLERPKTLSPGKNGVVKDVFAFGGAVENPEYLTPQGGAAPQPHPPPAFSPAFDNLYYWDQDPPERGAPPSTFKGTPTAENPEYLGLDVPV
Sequence of Epithelial discoidin domain-containing receptor 1 (Homo sapiens) (Q08345 whole entry, the tested form may be a part): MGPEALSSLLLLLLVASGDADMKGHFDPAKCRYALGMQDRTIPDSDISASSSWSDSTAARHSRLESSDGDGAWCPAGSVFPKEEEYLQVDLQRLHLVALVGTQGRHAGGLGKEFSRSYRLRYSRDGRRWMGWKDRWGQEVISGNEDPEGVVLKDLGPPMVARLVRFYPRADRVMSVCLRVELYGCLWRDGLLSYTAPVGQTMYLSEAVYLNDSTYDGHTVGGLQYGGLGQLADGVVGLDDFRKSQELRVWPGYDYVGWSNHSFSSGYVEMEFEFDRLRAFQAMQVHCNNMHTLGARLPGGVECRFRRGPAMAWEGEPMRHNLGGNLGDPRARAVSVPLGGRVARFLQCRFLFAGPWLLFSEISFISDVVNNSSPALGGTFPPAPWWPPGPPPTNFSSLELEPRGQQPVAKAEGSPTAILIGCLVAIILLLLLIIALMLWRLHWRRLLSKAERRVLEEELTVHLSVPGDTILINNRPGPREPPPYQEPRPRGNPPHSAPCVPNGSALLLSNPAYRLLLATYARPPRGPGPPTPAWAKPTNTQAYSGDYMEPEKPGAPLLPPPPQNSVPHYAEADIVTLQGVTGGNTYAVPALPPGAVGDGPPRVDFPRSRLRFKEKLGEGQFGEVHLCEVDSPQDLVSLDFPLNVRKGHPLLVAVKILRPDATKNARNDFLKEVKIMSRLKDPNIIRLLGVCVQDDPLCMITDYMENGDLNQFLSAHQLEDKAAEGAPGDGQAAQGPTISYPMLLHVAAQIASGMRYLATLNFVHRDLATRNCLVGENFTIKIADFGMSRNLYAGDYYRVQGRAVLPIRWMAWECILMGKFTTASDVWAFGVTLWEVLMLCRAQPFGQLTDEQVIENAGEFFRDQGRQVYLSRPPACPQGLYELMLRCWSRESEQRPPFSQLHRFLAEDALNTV

- inhibition [1]: Active
- inhibition [2]: Active
- inhibition [3]: Active
- inhibition [4]: Active
- inhibition [5]: Active
- inhibition [6]: Active
- inhibition [7]: Active
- inhibition [8]: Active
- inhibition [9]: Active
- inhibition [10]: Active
- inhibition [11]: Active
Compound: COc1cc2c(Oc3ccc(NS(=O)(=O)c4ccccc4C(F)(F)F)cc3F)ccnc2cc1OCCCN1CCN(C)CC1

- Kd(free) [12]: 0.006 µM
Compound: COc1cc2c(Oc3ccc(NS(=O)(=O)c4c(F)cccc4F)cc3F)ccnc2cc1OCCCN1CCN(C)CC1

Compound: COc1cc2c(Oc3ccc(NS(=O)(=O)c4cc(F)ccc4F)cc3F)ccnc2cc1OCCCN1CCCC(C)C1 (stereo not drawn)
- T/C [13]: 118%
- T/C [14]: 127%
- Activity [15]: Non-Toxic
- Activity [16]: 40%

- Kd(free) [17]: 0.041 µM
- Kd(free) [18]: 5.975 µM
- Kd(free) [19]: > 6.194 µM
- Vd [23]: 10.2 L/kg
Compound: COc1cc2c(Oc3ccc(NS(=O)(=O)c4cc(F)ccc4F)cc3F)ccnc2cc1OCCCN1CCN(C)CC1
- Activity [20]: Toxic
- Activity [21]: 65.7%
- Activity [22]: 14.3%
